This is a sample that favours compounds with a hit; in the whole collection about 3.4% have one here.
AHR act: activators of human aryl hydrocarbon receptor; P35869; AHR-responsive luciferase reporter cells, luminescence; activation, % at 5 µM; hit rate 2.5% among 320,000; AID 2796; in the data active = activation above about 47%
Target sequence (P35869 whole entry, looked up): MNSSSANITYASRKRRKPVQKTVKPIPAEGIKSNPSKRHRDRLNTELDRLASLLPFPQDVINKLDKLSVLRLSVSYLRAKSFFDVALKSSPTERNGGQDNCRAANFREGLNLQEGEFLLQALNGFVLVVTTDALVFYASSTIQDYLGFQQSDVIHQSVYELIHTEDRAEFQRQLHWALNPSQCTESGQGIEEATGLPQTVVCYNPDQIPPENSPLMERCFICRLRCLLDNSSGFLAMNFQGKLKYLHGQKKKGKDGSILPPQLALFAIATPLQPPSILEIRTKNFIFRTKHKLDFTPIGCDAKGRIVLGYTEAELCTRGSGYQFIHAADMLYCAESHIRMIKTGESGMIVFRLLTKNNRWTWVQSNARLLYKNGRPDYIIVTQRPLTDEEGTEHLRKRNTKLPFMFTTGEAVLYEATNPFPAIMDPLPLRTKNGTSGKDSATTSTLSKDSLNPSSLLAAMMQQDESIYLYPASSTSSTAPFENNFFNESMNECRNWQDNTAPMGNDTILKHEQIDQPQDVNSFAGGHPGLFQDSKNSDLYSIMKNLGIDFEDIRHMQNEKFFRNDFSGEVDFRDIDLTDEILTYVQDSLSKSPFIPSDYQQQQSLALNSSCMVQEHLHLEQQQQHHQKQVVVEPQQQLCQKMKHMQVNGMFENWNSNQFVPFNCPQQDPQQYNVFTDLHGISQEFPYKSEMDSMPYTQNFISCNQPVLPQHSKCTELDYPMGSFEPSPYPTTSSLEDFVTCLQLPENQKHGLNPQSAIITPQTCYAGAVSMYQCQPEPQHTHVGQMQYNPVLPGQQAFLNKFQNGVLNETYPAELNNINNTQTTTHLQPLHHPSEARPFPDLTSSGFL
Arr AP2 block: human beta-arrestin and AP2 interaction inhibition. AID 504490. FITC-arrestin peptide / GST-AP2 beads, flow cytometry; AP2 beta2 appendage carries R879A mutation. inhibition, % at 10 µM. hit rate 0.31% among 340,000;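 active = inhibition above a set limit, near 3 SD of compounds lacking own fluorescence, cut at about 54% in these data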
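System: GST-AP2 R879A glutathione beads. Medium: PBS with 0.05% Tween 20 and 0.1% BSA. Also added: FITC-arrestin peptide, 50 nM. Incubation: 12 min plus 1 h, RT. Measured by: high-throughput flow cytometry of beads, ex 488, em 535 nm. Evaluation: percent drop in bead-associated FITC signal.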
A3A deaminase: blocks human APOBEC3A ssDNA deamination; recombinant A3A, FAM/TAMRA ssDNA deamination fluorescence; hit rate 0.41% among 330,000; P31941; inhibition, % at 20 µM; AID 493011;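 active = at least 40% inhibition at 20 µM here, with at most 30% in a related deaminase screen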
UCH37 DUB inh: blocks the human deubiquitinase UCH37 | purified proteasome/UCH37, Ub-AMC cleavage fluorescence | inhibition, % (test concentration not listed) | hit rate 0.33% among 330,000 | AID 588478;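 active = mean inhibition over replicate wells above about 20%, limit read from the data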
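Test system – human UCH37 enzyme supplied as purified proteasome complex · Incubation – 30 min preincubation with enzyme, 25 min cleavage at room temperature · Detection – AMC fluorescence from Ub-AMC cleavage, excitation 355 nm, emission 460 nm · Benchmarks – no-proteasome wells (full inhibition) and compound-free wells (no inhibition)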
APOBEC3G inh: APOBEC3G (human) deaminase inhibition. recombinant A3G, ssDNA deamination FAM/TAMRA fluorescence. inhibition, % at 20 µM. hit rate 0.28% among 330,000;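 active = inhibition of at least 40% at 20 µM, with no more than 30% in the related APOBEC3A deaminase screen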
PolyA inhibitor: blocks polyadenylation in yeast reporter cells; activity score, % at 12 µM; hit rate 0.02% among 300,000; S. cerevisiae SKY197-pL101 polyadenylation reporter, beta-gal luminescence; efflux-impaired pdr1/pdr3 knockout yeast; score 100 = 6 SD above DMSO;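 active = lowest replicate activity score at least 50, where 100 means six control SD above control mean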;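 note: yeast exposed to compound for 9 h at 30 °C; higher score means more reporter readthrough which indicates perturbed polyadenylation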
A number is an active result.

What do the screens show for `O=C(NN=Cc1ccco1)c1cc(-c2cccc(Br)c2)nc2ccccc12`?
UCH37 DUB inh: inactive

How did Cc1ccc(NC(=O)N2CCc3ccccc3C2)cc1 do in these assays?
AHR act: inactive; Arr AP2 block: inactive; A3A deaminase: inactive; UCH37 DUB inh: inactive; APOBEC3G inh: inactive; PolyA inhibitor: inactive

What do the screens show for `CC(=O)Cc1cc(O)c2ccccc2c1OC(=O)c1ccc(Br)cc1`?
AHR act: 69.1; Arr AP2 block: inactive; A3A deaminase: inactive; UCH37 DUB inh: inactive; APOBEC3G inh: inactive; PolyA inhibitor: inactive

What do the screens show for `O=C1/C(=C\Nc2ccc(Cl)cc2)CCN1c1ncccn1`?
AHR act: 52; Arr AP2 block: inactive; A3A deaminase: inactive; UCH37 DUB inh: inactive; APOBEC3G inh: inactive; PolyA inhibitor: inactive

How did Fc1ccc(N/N=C/c2cccnc2)c(F)c1 do in these assays?
AHR act: inactive; Arr AP2 block: inactive; A3A deaminase: inactive; APOBEC3G inh: inactive; PolyA inhibitor: inactive

How did COc1cc(/C=N/Nc2ccc(F)cc2F)cc(OC)c1OC do in these assays?
AHR act: 70; Arr AP2 block: inactive; A3A deaminase: inactive; APOBEC3G inh: inactive; PolyA inhibitor: inactive

How did CC(C)c1ccc(C=NNC(=O)c2cccc(S(=O)(=O)N3CCOCC3)c2)cc1 do in these assays?
UCH37 DUB inh: inactive

Results for COc1ccc(-c2[nH]c(-c3ccc(C)cc3)nc2SCC(=O)Nc2nccs2)cc1 ?
AHR act: 55; Arr AP2 block: inactive; A3A deaminase: inactive; UCH37 DUB inh: inactive; APOBEC3G inh: inactive; PolyA inhibitor: inactive

How did Cc1ccc(-c2nc(S(=O)(=O)c3ccccc3)c(SCC(=O)NCC3CCCO3)o2)cc1 (configuration not stated) do in these assays?
AHR act: inactive; Arr AP2 block: inactive; A3A deaminase: inactive; UCH37 DUB inh: inactive; APOBEC3G inh: inactive; PolyA inhibitor: inactive

What do the screens show for `CCn1c2ccccc2c2cc(NC(=O)COC(=O)c3cccc(S(=O)(=O)NC)c3)ccc21`?
AHR act: 100.1; Arr AP2 block: inactive; A3A deaminase: inactive; UCH37 DUB inh: inactive; APOBEC3G inh: inactive; PolyA inhibitor: inactive

What do the screens show for `CCOC(=O)NN=C1CC(C)CC(C)(C)C1` (configuration not stated)?
UCH37 DUB inh: inactive

How did S=C(NCc1ccco1)NN=Cc1ccccc1Cl do in these assays?
UCH37 DUB inh: inactive

How did O=C(N/N=C\c1ccc(-c2ccccc2[N+](=O)[O-])o1)C1COc2cc3ccccc3cc2O1 (configuration not stated) do in these assays?
AHR act: inactive; Arr AP2 block: inactive; A3A deaminase: inactive; APOBEC3G inh: inactive; PolyA inhibitor: inactive

What do the screens show for `CN(CC(=O)Nc1ccccc1Cl)C(=O)c1cccc(-n2cccc2)c1`?
AHR act: inactive; Arr AP2 block: inactive; A3A deaminase: inactive; UCH37 DUB inh: inactive; APOBEC3G inh: inactive; PolyA inhibitor: inactive

How did O=C(/C=C/c1ccc(Br)cc1)c1ccco1 do in these assays?
AHR act: inactive; Arr AP2 block: inactive; A3A deaminase: inactive; UCH37 DUB inh: inactive; APOBEC3G inh: inactive; PolyA inhibitor: inactive

Results for Cc1[nH]c2ccccc2c1/C=N/Nc1ccc(F)cc1F ?
AHR act: 78

How did O=C(Nc1ccc(F)cc1)c1c(Cl)nc2ccccn12 do in these assays?
AHR act: 58; Arr AP2 block: inactive; A3A deaminase: inactive; UCH37 DUB inh: inactive; APOBEC3G inh: inactive; PolyA inhibitor: inactive

Results for Cc1nn(Cc2ccccc2)c(C)c1C=NNC(=O)c1cccnc1 ?
UCH37 DUB inh: inactive

Results for COc1ccc(-c2csc(NC3=NCCCCC3)n2)cc1 ?
AHR act: 58; Arr AP2 block: inactive; A3A deaminase: inactive; UCH37 DUB inh: inactive; APOBEC3G inh: inactive; PolyA inhibitor: inactive

What do the screens show for `CC(=O)c1cccc(N=Nc2c(C)[nH]c3ccccc23)c1`?
AHR act: 64; Arr AP2 block: inactive; A3A deaminase: inactive; UCH37 DUB inh: inactive; APOBEC3G inh: inactive; PolyA inhibitor: inactive

Results for COc1ccccc1N1CCN(S(=O)(=O)c2cn(C)c(=O)n(C)c2=O)CC1 ?
AHR act: 65; Arr AP2 block: inactive; A3A deaminase: inactive; UCH37 DUB inh: inactive; APOBEC3G inh: inactive; PolyA inhibitor: inactive

How did CC1=NN(C(N)=S)C(=O)C1N=Nc1ccccc1C (configuration not stated) do in these assays?
AHR act: 57; Arr AP2 block: inactive; A3A deaminase: inactive; UCH37 DUB inh: inactive; APOBEC3G inh: inactive; PolyA inhibitor: inactive

How did COc1c2c(nc3occc13)C(CC=C(C)C)(OC)C(OC(C)=O)CC2 (configuration not stated) do in these assays?
AHR act: 73; Arr AP2 block: inactive; A3A deaminase: inactive; UCH37 DUB inh: inactive; APOBEC3G inh: inactive; PolyA inhibitor: inactive

How did CCc1cc2c(Nc3ccc(O)cc3)nc(C)nc2s1 do in these assays?
AHR act: 79.0; Arr AP2 block: inactive; A3A deaminase: inactive; UCH37 DUB inh: inactive; APOBEC3G inh: inactive; PolyA inhibitor: inactive

What do the screens show for `O=C(CNC(=O)c1ccccc1Br)NN=Cc1ccc(O)cc1`?
UCH37 DUB inh: inactive

How did O=C(/C=C/c1ccco1)Oc1cc(Br)cc(C=NNC(=O)c2ccccc2O)c1 do in these assays?
UCH37 DUB inh: inactive

How did O=C(COc1ccccc1Cl)NCc1nc(-c2ccccc2)no1 do in these assays?
AHR act: 48; Arr AP2 block: inactive; A3A deaminase: inactive; UCH37 DUB inh: inactive; APOBEC3G inh: inactive; PolyA inhibitor: inactive

Results for CCn1nc(C)c(/C=N\NC(=O)c2ccc3c(c2)OCO3)c1C ?
AHR act: 73; Arr AP2 block: inactive; A3A deaminase: inactive; APOBEC3G inh: inactive; PolyA inhibitor: inactive

What do the screens show for `COc1ccc(C=NNC(=O)CCOc2ccccc2C)cc1OC`?
UCH37 DUB inh: inactive

Results for Cn1nccc1C(=O)Oc1cccc(/C=N/NC(=O)c2ccccc2O)c1 ?
AHR act: 69; Arr AP2 block: inactive; A3A deaminase: inactive; APOBEC3G inh: inactive; PolyA inhibitor: inactive

What do the screens show for `Cc1ccc(SCC(=O)NN=Cc2ccco2)cc1`?
UCH37 DUB inh: inactive

What do the screens show for `Cc1ccc(C=NNC(=O)c2cc3c(s2)CCCC3)o1`?
UCH37 DUB inh: inactive

Results for O=C(N/N=C\c1cc2c(cc1Cl)OCO2)c1cccs1 ?
AHR act: 78; Arr AP2 block: inactive; A3A deaminase: inactive; APOBEC3G inh: inactive; PolyA inhibitor: inconclusive

How did COc1ccc(-c2cn3cc(C(=O)NN)ccc3n2)cc1 do in these assays?
AHR act: 55.2; Arr AP2 block: inactive; A3A deaminase: inactive; UCH37 DUB inh: inactive; APOBEC3G inh: inactive; PolyA inhibitor: inactive
